We go through twelve compounds from ChEMBL document CHEMBL3997810, “A Novel Potent Anticancer Compound Optimized from a Natural Oridonin Scaffold Induces Apoptosis and Cell Cycle Arrest through the Mitochondrial Pathway” (J Med Chem, 2017).

SMILES strings stand for the structures.

One test has as its system MGC-803. Kind of test: Antiproliferative activity against human MGC803 cells after 72 hrs by MTT assay. In kind it is functional, cell-based. The settings on record: MGC-803, 72 h. In short, it runs like this:
(§1)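 MGC-803 and MCF-7 cells grown in DMEM (MCF-7 with 1× NEAA); Bel-7402 and K562 grown in RPMI 1640; all media with 10% FBS. Cells seeded at 3500/well, pre-incubated 24 h, then exposed to compounds in fresh medium (DMSO ≤0.25%) for 72 h at 37 °C. MTT read-out at 570 nm. Quadruplicate wells, repeated three times; means ± SD (n = 3).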
(Tetrazolium assays rely on reduction of a dye to a coloured formazan, in cell work by metabolically active cells.)
Take `O=c1[nH]cc(F)c(=O)[nH]1` [FLUOROURACIL]: 3.12 µM corresponded to half-maximal inhibition (IC50). This lies in the single-digit micromolar range.
On the same count and under the same terms, then `C=C1C(=O)[C@]23[C@H](OC(=O)c4cccc(C)c4C)[C@H]1CC[C@H]2[C@]12C=CCC(C)(C)[C@H]1[C@H](O)[C@]3(O)OC2`, with 3.78 µM; and `C=C1C(=O)[C@]23[C@H](OC(=O)/C=C/c4ccc(F)cc4)[C@H]1CC[C@H]2[C@]12C=CCC(C)(C)[C@H]1[C@H](O)[C@]3(O)OC2`, with 5.11 µM.
On to `C=C1C(=O)[C@]23[C@H](OC(=O)C4CCCCC4)[C@H]1CC[C@H]2[C@]12C=CCC(C)(C)[C@H]1[C@H](O)[C@]3(O)OC2`, for which the IC50 (as a rule, the midpoint of a concentration-inhibition curve) was determined as 3.6 µM.
Same read-out and setting: then `C=C1C(=O)[C@]23[C@H](OC(=O)c4cccc(Cl)c4)[C@H]1CC[C@H]2[C@]12C=CCC(C)(C)[C@H]1[C@H](O)[C@]3(O)OC2`, with 3.65 µM.
Still for that read-out and setting: then `C=C1C(=O)[C@]23[C@H](OC(C)=O)[C@H]1CC[C@H]2[C@]12C=CC(=O)C(C)(C)[C@H]1[C@H](O)[C@]3(O)OC2`, with 5.19 µM; and `C=C1C(=O)[C@]23[C@H](OC(=O)c4cc(F)c(F)c(F)c4F)[C@H]1CC[C@H]2[C@]12C=CCC(C)(C)[C@H]1[C@H](O)[C@]3(O)OC2`, with 1 µM; and `C=C1C(=O)[C@]23[C@H](OC(C)=O)[C@H]1CC[C@H]2[C@]12C=CCC(C)(C)[C@H]1[C@H](O)[C@]3(O)OC2`, with 1.82 µM.
Same read-out and setting: then `C=C1C(=O)[C@]23[C@H](O)[C@H]1CC[C@H]2[C@]12C=C[C@H](O)C(C)(C)[C@H]1[C@H](O)[C@]3(O)OC2`, with 61.1 µM; and `C=C1C(=O)[C@]23[C@H](OC(=O)c4ccccc4C(F)(F)F)[C@H]1CC[C@H]2[C@]12C=CCC(C)(C)[C@H]1[C@H](O)[C@]3(O)OC2`, with 2.46 µM; and `C=C1C(=O)[C@]23[C@H](OC(=O)/C=C/c4cc(OC)c(OC)c(OC)c4)[C@H]1CC[C@H]2[C@]12C=CCC(C)(C)[C@H]1[C@H](O)[C@]3(O)OC2`, with 3.91 µM.
Consider `C=C1C(=O)[C@]23[C@H](OC(=O)c4ccc([N+](=O)[O-])cc4)[C@H]1CC[C@H]2[C@]12C=CCC(C)(C)[C@H]1[C@H](O)[C@]3(O)OC2`, for which the midpoint of inhibition, the IC50, lay at 6.39 µM. Compared with the last compound, the IC50 is about 1.6-fold higher.

The subject of another test is K562. Put plainly: Antiproliferative activity against human K562 cells after 72 hrs by MTT assay. In kind it is functional, cell-based. As to conditions: K562, 72 h. The method, boiled down: as §1
As to `O=c1[nH]cc(F)c(=O)[nH]1` [FLUOROURACIL], inhibition was half-maximal at 3.54 µM (IC50).
Still for that read-out and setting: then `C=C1C(=O)[C@]23[C@H](OC(=O)c4cccc(C)c4C)[C@H]1CC[C@H]2[C@]12C=CCC(C)(C)[C@H]1[C@H](O)[C@]3(O)OC2`, with 1.68 µM.
With `C=C1C(=O)[C@]23[C@H](OC(=O)/C=C/c4ccc(F)cc4)[C@H]1CC[C@H]2[C@]12C=CCC(C)(C)[C@H]1[C@H](O)[C@]3(O)OC2`, the IC50 was 1.34 µM.
Still for that read-out and setting: the figure for `C=C1C(=O)[C@]23[C@H](OC(=O)C4CCCCC4)[C@H]1CC[C@H]2[C@]12C=CCC(C)(C)[C@H]1[C@H](O)[C@]3(O)OC2` is 3.22 µM; for `C=C1C(=O)[C@]23[C@H](OC(=O)c4cccc(Cl)c4)[C@H]1CC[C@H]2[C@]12C=CCC(C)(C)[C@H]1[C@H](O)[C@]3(O)OC2` it is 2.23 µM.
Still for that read-out and setting: the figure for `C=C1C(=O)[C@]23[C@H](OC(C)=O)[C@H]1CC[C@H]2[C@]12C=CC(=O)C(C)(C)[C@H]1[C@H](O)[C@]3(O)OC2` is 4.64 µM; for `C=C1C(=O)[C@]23[C@H](OC(=O)c4cc(F)c(F)c(F)c4F)[C@H]1CC[C@H]2[C@]12C=CCC(C)(C)[C@H]1[C@H](O)[C@]3(O)OC2` it is 1.83 µM.
On the same count and under the same terms, then `C=C1C(=O)[C@]23[C@H](OC(C)=O)[C@H]1CC[C@H]2[C@]12C=CCC(C)(C)[C@H]1[C@H](O)[C@]3(O)OC2`, with 1.67 µM; and `C=C1C(=O)[C@]23[C@H](O)[C@H]1CC[C@H]2[C@]12C=C[C@H](O)C(C)(C)[C@H]1[C@H](O)[C@]3(O)OC2`, with 41.1 µM; and `C=C1C(=O)[C@]23[C@H](OC(=O)c4ccccc4C(F)(F)F)[C@H]1CC[C@H]2[C@]12C=CCC(C)(C)[C@H]1[C@H](O)[C@]3(O)OC2`, with 2.96 µM.
Take `C=C1C(=O)[C@]23[C@H](OC(=O)/C=C/c4cc(OC)c(OC)c(OC)c4)[C@H]1CC[C@H]2[C@]12C=CCC(C)(C)[C@H]1[C@H](O)[C@]3(O)OC2`: the 50% inhibitory concentration (IC50) came out at 0.55 µM.
Same read-out and setting: the figure for `C=C1C(=O)[C@]23[C@H](OC(=O)c4ccc([N+](=O)[O-])cc4)[C@H]1CC[C@H]2[C@]12C=CCC(C)(C)[C@H]1[C@H](O)[C@]3(O)OC2` is 1.7 µM.

In another test the test system is MCF7. Put plainly: Antiproliferative activity against human MCF7 cells after 72 hrs by MTT assay. As to conditions: MCF7, 72 h. In kind it is functional, cell-based. In short, it runs like this: as §1
On to `O=c1[nH]cc(F)c(=O)[nH]1` [FLUOROURACIL], for which half-maximal inhibition (IC50) required 1.75 µM.
On the same count and under the same terms, the figure for `C=C1C(=O)[C@]23[C@H](OC(=O)c4cccc(C)c4C)[C@H]1CC[C@H]2[C@]12C=CCC(C)(C)[C@H]1[C@H](O)[C@]3(O)OC2` is 3.58 µM.
Same read-out and setting: the figure for `C=C1C(=O)[C@]23[C@H](OC(=O)/C=C/c4ccc(F)cc4)[C@H]1CC[C@H]2[C@]12C=CCC(C)(C)[C@H]1[C@H](O)[C@]3(O)OC2` is 2.51 µM.
On the same count and under the same terms, the figure for `C=C1C(=O)[C@]23[C@H](OC(=O)C4CCCCC4)[C@H]1CC[C@H]2[C@]12C=CCC(C)(C)[C@H]1[C@H](O)[C@]3(O)OC2` is 5.83 µM.
Compound `C=C1C(=O)[C@]23[C@H](OC(=O)c4cccc(Cl)c4)[C@H]1CC[C@H]2[C@]12C=CCC(C)(C)[C@H]1[C@H](O)[C@]3(O)OC2` registered an IC50 of 2.8 µM. Against the preceding compound, the IC50 is about 2.1-fold lower.
Same read-out and setting: the figure for `C=C1C(=O)[C@]23[C@H](OC(C)=O)[C@H]1CC[C@H]2[C@]12C=CC(=O)C(C)(C)[C@H]1[C@H](O)[C@]3(O)OC2` is 9.41 µM; for `C=C1C(=O)[C@]23[C@H](OC(=O)c4cc(F)c(F)c(F)c4F)[C@H]1CC[C@H]2[C@]12C=CCC(C)(C)[C@H]1[C@H](O)[C@]3(O)OC2` it is 2.11 µM; for `C=C1C(=O)[C@]23[C@H](OC(C)=O)[C@H]1CC[C@H]2[C@]12C=CCC(C)(C)[C@H]1[C@H](O)[C@]3(O)OC2` it is 2.57 µM.
The same measure, in the same setting: the figure for `C=C1C(=O)[C@]23[C@H](O)[C@H]1CC[C@H]2[C@]12C=C[C@H](O)C(C)(C)[C@H]1[C@H](O)[C@]3(O)OC2` is 303 µM; for `C=C1C(=O)[C@]23[C@H](OC(=O)c4ccccc4C(F)(F)F)[C@H]1CC[C@H]2[C@]12C=CCC(C)(C)[C@H]1[C@H](O)[C@]3(O)OC2` it is 2.66 µM.
The same measure, in the same setting: then `C=C1C(=O)[C@]23[C@H](OC(=O)/C=C/c4cc(OC)c(OC)c(OC)c4)[C@H]1CC[C@H]2[C@]12C=CCC(C)(C)[C@H]1[C@H](O)[C@]3(O)OC2`, with 2.36 µM.
Take `C=C1C(=O)[C@]23[C@H](OC(=O)c4ccc([N+](=O)[O-])cc4)[C@H]1CC[C@H]2[C@]12C=CCC(C)(C)[C@H]1[C@H](O)[C@]3(O)OC2`: the IC50 came out at 4.47 µM.

Another test has as its system Bel-7402. Put plainly: Antiproliferative activity against human Bel7402 cells after 72 hrs by MTT assay. As to conditions: Bel-7402, 72 h. It is filed as functional, cell-based. The method, boiled down:
as §1
On to `O=c1[nH]cc(F)c(=O)[nH]1` [FLUOROURACIL], for which half-maximal inhibition (IC50) required 2.25 µM.
In turn, `C=C1C(=O)[C@]23[C@H](OC(=O)c4cccc(C)c4C)[C@H]1CC[C@H]2[C@]12C=CCC(C)(C)[C@H]1[C@H](O)[C@]3(O)OC2` displayed an IC50 of 2.33 µM.
Take `C=C1C(=O)[C@]23[C@H](OC(=O)/C=C/c4ccc(F)cc4)[C@H]1CC[C@H]2[C@]12C=CCC(C)(C)[C@H]1[C@H](O)[C@]3(O)OC2`: the IC50 worked out at 2.58 µM. The IC50 values of the last two compounds are within 1.5-fold of each other.
Still for that read-out and setting: the figure for `C=C1C(=O)[C@]23[C@H](OC(=O)C4CCCCC4)[C@H]1CC[C@H]2[C@]12C=CCC(C)(C)[C@H]1[C@H](O)[C@]3(O)OC2` is 4.06 µM; for `C=C1C(=O)[C@]23[C@H](OC(=O)c4cccc(Cl)c4)[C@H]1CC[C@H]2[C@]12C=CCC(C)(C)[C@H]1[C@H](O)[C@]3(O)OC2` it is 4.16 µM; for `C=C1C(=O)[C@]23[C@H](OC(C)=O)[C@H]1CC[C@H]2[C@]12C=CC(=O)C(C)(C)[C@H]1[C@H](O)[C@]3(O)OC2` it is 3.61 µM.
Same read-out and setting: then `C=C1C(=O)[C@]23[C@H](OC(=O)c4cc(F)c(F)c(F)c4F)[C@H]1CC[C@H]2[C@]12C=CCC(C)(C)[C@H]1[C@H](O)[C@]3(O)OC2`, with 1.58 µM; and `C=C1C(=O)[C@]23[C@H](OC(C)=O)[C@H]1CC[C@H]2[C@]12C=CCC(C)(C)[C@H]1[C@H](O)[C@]3(O)OC2`, with 1.67 µM.
The same measure, in the same setting: then `C=C1C(=O)[C@]23[C@H](O)[C@H]1CC[C@H]2[C@]12C=C[C@H](O)C(C)(C)[C@H]1[C@H](O)[C@]3(O)OC2`, with 25.5 µM; and `C=C1C(=O)[C@]23[C@H](OC(=O)c4ccccc4C(F)(F)F)[C@H]1CC[C@H]2[C@]12C=CCC(C)(C)[C@H]1[C@H](O)[C@]3(O)OC2`, with 3.18 µM.
`C=C1C(=O)[C@]23[C@H](OC(=O)/C=C/c4cc(OC)c(OC)c(OC)c4)[C@H]1CC[C@H]2[C@]12C=CCC(C)(C)[C@H]1[C@H](O)[C@]3(O)OC2` registered an IC50 of 2.44 µM. The IC50 values of the last two compounds are within 1.5-fold of each other.
Still for that read-out and setting: then `C=C1C(=O)[C@]23[C@H](OC(=O)c4ccc([N+](=O)[O-])cc4)[C@H]1CC[C@H]2[C@]12C=CCC(C)(C)[C@H]1[C@H](O)[C@]3(O)OC2`, with 5.14 µM.
